# Calls of active or inactive are those of the source. Square brackets hold non-standard residues; d marks the D form. Peptide text beside a SMILES is read from it. * marks the point of attachment. Cav = NC(N)=NOCC[C@H](N)C(=O)O; Tle = CC(C)(C)[C@H](N)C(=O)O; X1 = C[C@@H](CCCCN)C(=O)*
# Assays:
# [1] = Stability of compound in PBS buffer assessed as parent compound remaining at pH 2.0 incubated for 24 hrs by UV/Vis spectroscopic analysis; assay type: physicochemical; details: read-out: Stability
# How it was run: (§1)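 Peptide at 50 μM in PBS at pH 2.0 or 7.4, kept at 37 °C; short-term stability over 0–24 h followed by UV/Vis spectroscopy; % remaining reported.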
# [2] = target: T1, Neurotensin receptor type 1 (Homo sapiens, UniProt P30989); test: Agonist activity at human NTSR1 expressed in HEK293 cells assessed as Galphaq-mediated modulation of IP production incubated for 90 mins by IP-one HTRF assay; assay type: functional, cell-based
# T1 sequence (P30989 whole entry): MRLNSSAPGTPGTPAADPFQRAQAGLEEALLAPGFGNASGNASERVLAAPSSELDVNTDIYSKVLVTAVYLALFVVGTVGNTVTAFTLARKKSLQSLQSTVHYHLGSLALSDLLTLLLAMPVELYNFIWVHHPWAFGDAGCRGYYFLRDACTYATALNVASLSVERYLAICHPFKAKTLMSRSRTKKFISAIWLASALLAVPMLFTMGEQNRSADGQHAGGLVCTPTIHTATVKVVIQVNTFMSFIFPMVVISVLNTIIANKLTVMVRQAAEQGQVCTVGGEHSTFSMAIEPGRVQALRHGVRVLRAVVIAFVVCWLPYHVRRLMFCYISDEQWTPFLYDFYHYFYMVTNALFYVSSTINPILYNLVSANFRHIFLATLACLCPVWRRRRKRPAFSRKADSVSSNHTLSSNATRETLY
# HT-29 [3] = test: Cytotoxicity against human HT-29 cells assessed as reduction in cell viability at 100 uM incubated for 24 hrs by MTT assay relative to control; assay type: toxicity, cell-based; details: ht-29, 24 h
# How it was run: (§2)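 HepG2, MDA-MB-231 and HT-29 cells grown in DMEM/10% FBS with penicillin/streptomycin at 37 °C, 5% CO2. Exponential-phase cells seeded at 5000/well, left overnight, then exposed 24 h to peptide at 0.1–100 μM (from 1.0 mM PBS pH 7.4 stocks). Viability by MTT, as % of untreated control ± SD.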
# Mus musculus [4] = test: (§3) Neuroprotective activity against MPTP-induced Parkinson's disease BALB/c albino mouse model assessed as restoration of step-through latency values at 10 mg/kg, ip preadministered with compound for 1 hrs followed by MPTP addition and measured 10 days after first MPTP addition by step-through passive avoidance test; assay type: functional, organism-based; details: time 241.0 hrs
# How it was run: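 Male BALB/c mice (8–10 weeks, 30–35 g), n = 5/group, were dosed i.p. once daily for 5 days with peptide (10 mg/kg), then MPTP (30 mg/kg) 60 min later; controls received saline or MPTP alone. On day 10, the latency to enter the dark compartment was recorded (cut-off 180 s). Data are mean ± SEM, analysed by one-way ANOVA/Dunnett versus saline and MPTP groups.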
# [5] = Stability of compound in PBS buffer assessed as parent compound remaining at pH 2.0 measured after 30 days by RP-HPLC/UV/Vis spectroscopic analysis; assay type: physicochemical; details: time 30 day, read-out: Stability
# How it was run: (§4)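 Peptide at 50 μM in PBS at pH 2.0 or 7.4, stored at room temperature and 37 °C for 30 days; % peptide remaining reported.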
# [6] = Stability of compound in PBS buffer assessed as parent compound remaining at pH 7.4 incubated for 24 hrs by UV/Vis spectroscopic analysis; assay type: physicochemical; details: read-out: Stability; how it was run: as §1
# [7] = Permeability of compound in PBS buffer at pH 7.4 at 100 uM incubated for 4 hrs by PAMPA-BBB assay; assay type: ADME; details: read-out: permeability
# How it was run: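 PAMPA-BBB with peptide at 100 μM in PBS, donor and acceptor both pH 7.4, 4 h at room temperature. Effective permeability Pe (×10⁻⁶ cm/s) and −log Pe reported as mean ± SEM of three independent experiments.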
# [8] = Stability of compound in PBS buffer assessed as parent compound remaining at pH 7.4 measured after 30 days by RP-HPLC/UV/Vis spectroscopic analysis; assay type: physicochemical; details: time 30 day, read-out: Stability; how it was run: as §4
# [9] = Toxicity in MPTP-induced parkinsons's disease BALB/c albino mouse model assessed as body weight loss at 10 mg/kg, ip preadministered with compound for 1 hrs followed by MPTP-addition and measured 10 days after first MPTP addition; assay type: organism-based; details: in vivo, 241 h
# How it was run: (§5)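 Male BALB/c mice (n = 5/group) given peptide 10 mg/kg i.p. daily for 5 days, each dose followed 60 min later by MPTP 30 mg/kg i.p.; saline controls. Body weight recorded on days 1, 5 and 10.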
# [10] = target: Neurotensin receptor type 2 (Homo sapiens, UniProt O95665); test: Binding affinity to human NTSR2 transfected in HEK293 cells assessed as inhibition constant incubated for 60 mins in the presence of [Leu3H]NT(8-13) by radioligand competition binding assay; assay type: cell-based
# Sequence of Neurotensin receptor type 2 (O95665 whole entry): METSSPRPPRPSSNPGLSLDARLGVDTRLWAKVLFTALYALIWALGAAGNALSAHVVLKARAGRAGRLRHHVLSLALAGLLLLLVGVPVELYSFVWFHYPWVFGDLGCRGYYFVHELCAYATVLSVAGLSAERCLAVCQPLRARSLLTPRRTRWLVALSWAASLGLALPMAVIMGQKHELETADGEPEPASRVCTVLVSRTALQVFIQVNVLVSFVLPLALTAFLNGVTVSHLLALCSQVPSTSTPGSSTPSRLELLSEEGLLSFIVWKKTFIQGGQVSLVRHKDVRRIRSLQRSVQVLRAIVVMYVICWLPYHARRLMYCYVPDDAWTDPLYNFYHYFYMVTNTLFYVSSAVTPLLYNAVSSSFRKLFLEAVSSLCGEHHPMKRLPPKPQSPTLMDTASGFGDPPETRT
# How it was run: (§6)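 IC50 from nonlinear regression, converted to Ki by Cheng–Prusoff; protein by Lowry. Means ± SEM of three (NTS1R) or four to five (NTS2R) experiments, each in triplicate. SI = Ki(NTS1R)/Ki(NTS2R).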
# MDA-MB-231 [11] = test: Cytotoxicity against human MDA-MB-231 cells assessed as reduction in cell viability at 100 uM incubated for 24 hrs by MTT assay relative to control; assay type: toxicity, cell-based; details: mda-mb-231, 24 h; how it was run: as §2
# HepG2 [12] = test: Cytotoxicity against human HepG2 cells assessed as reduction in cell viability at 100 uM incubated for 24 hrs by MTT assay relative to control; assay type: toxicity, cell-based; details: hepg2, 24 h; how it was run: as §2
# [13] = Toxicity in MPTP-induced parkinsons's disease BALB/c albino mouse model assessed as body weight loss at 10 mg/kg, ip preadministered with compound for 1 hrs followed by MPTP-addition and measured 5 days after first MPTP addition; assay type: organism-based; details: in vivo, 121 h; how it was run: as §5
# [14] = target: T1, Neurotensin receptor type 1; test: Binding affinity to human NTSR1 transfected in HEK293 cells assessed as inhibition constant incubated for 60 mins in the presence of [Leu3H]NT(8-13) by radioligand competition binding assay; assay type: cell-based
# Mus musculus [15] = test: Neuroprotective activity against MPTP-induced neurotoxicity in BALB/c albino mouse model assessed as alleviation of MPTP-induced nigrostriatal dopaminergic neuronal damage by measuring increase in number of TH-postivie neurons in substantia nigra at 10 mg/kg, ip preadministered with compound for 1 hrs followed by MPTP addition and measured 11 days after first MPTP addition by immunohistological staining analysis (reference value: 66 +/- 1.41%); assay type: functional; details: time 265 hrs
# How it was run: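 Same dosing as the behavioural study (peptide 10 mg/kg i.p., then MPTP 30 mg/kg i.p. 60 min later, 5 days; n = 5). Brains taken on day 11, fixed in 10% paraformaldehyde (pH 7.4, 0.1 M phosphate) overnight at 4 °C and paraffin-embedded. Substantia nigra sections stained with rabbit anti-TH (1:500). TH-positive cells counted, as % of saline control; ANOVA/Dunnett.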
# Mus musculus [16] = test: as §3, with “motor function by measuring increase in hanging time value” for “step-through latency values”, “hanging” for “step-through passive avoidance”, “test relative to control” for “test”; assay type: functional; details: time 241 hrs
# How it was run: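 Male BALB/c mice, 8–10 weeks old, 30–35 g, n = 5/group, trained 3 days on a horizontal wire (55 cm, 2.0 mm diameter, 37 cm high). Peptide 10 mg/kg i.p. daily for 5 days, with MPTP 30 mg/kg i.p. given 60 min later; saline controls. Hanging time tested on day 10; one-way ANOVA with Dunnett's test; mean ± SEM.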
# [17] = target: T1, Neurotensin receptor type 1; test: Agonist activity at human NTSR1 expressed in HEK293 cells assessed as Galphaq-mediated modulation of IP production by measuring maximal efficacy incubated for 90 mins by IP-one HTRF assay relative to full effect of (2S)-2-[[(2S,3S)-2-[[(2S)-2-[[(2S)-1-[(2S)-2-[[(2S)-2-amino-5-guanidino-pentanoyl]amino]-5-guanidino-pentanoyl]pyrrolidine-2-carbonyl]amino]-3-(4-hydroxyphenyl)propanoyl]amino]-3-methyl-pentanoyl]amino]-4-methyl-pentanoic acid; assay type: functional, cell-based; details: filed as agonist
# Homo sapiens = organism: Homo sapiens; test: Selectivity index, ratio of Ki for human NTSR1 transfected in HEK293 cells in the presence of [Leu3H]NT(8-13) to Ki for human NTSR2 transfected in HEK293 cells in the presence of [Leu3H]NT(8-13); assay type: cell-based
# How it was run: as §6, with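 “Membranes from HEK293(T) cells transiently transfected with hNTS1R or hNTS2R; competition binding against [³H]NT(8–13). IC50” for “IC50”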
# HT-29 [18] = test: Cytotoxicity against human HT-29 cells assessed as reduction in cell viability at 0.1 to 100 uM incubated for 24 hrs by MTT assay; assay type: toxicity, cell-based; details: ht-29, 24 h, dose 0.1-100 µM; how it was run: as §2
# MDA-MB-231 [19] = test: Cytotoxicity against human MDA-MB-231 cells assessed as reduction in cell viability at 0.1 to 100 uM incubated for 24 hrs by MTT assay; assay type: toxicity, cell-based; details: mda-mb-231, 24 h, dose 0.1-100 µM; how it was run: as §2
# HepG2 [20] = test: Cytotoxicity against human HepG2 cells assessed as reduction in cell viability at 0.1 to 100 uM incubated for 24 hrs by MTT assay; assay type: toxicity, cell-based; details: hepg2, 24 h, dose 0.1-100 µM; how it was run: as §2
# [21] = target: T1, Neurotensin receptor type 1; test: Binding affinity to human NTS1R assessed as dissociation constant
SMILES,remaining at 24 h [1],EC50 [2],remaining at 720 h [5],remaining at 24 h [6],"Papp at 4 h, 100 µM [7]",remaining at 720 h [8],Ki [10],Ki [14],Emax [17],viability (HT-29 [3]),viability (MDA-MB-231 [11]),viability (HepG2 [12]),Activity (HT-29 [18]),Activity (MDA-MB-231 [19]),Activity (HepG2 [20]),further results
CC[C@H](C)[C@H](NC(=O)[C@H](Cc1ccc(O)cc1)NC(=O)[C@@H]1CCCN1C(=O)[C@H](CCCNC(=N)N)NC(=O)[C@@H](N)CCCNC(=N)N)C(=O)N[C@@H](CC(C)C)C(=O)O,100%,–,> 97%,100%,0.64 ×10⁻⁶ cm/s,100%,–,–,–,90.7%,93.3%,96%,Non-Toxic,Non-Toxic,Non-Toxic,Activity (Mus musculus [4]): Active; Activity [9]: Non-Toxic; Activity [13]: Toxic; Activity (Mus musculus [15]): 77.5%; Activity (Mus musculus [16]): 31%
CC(C)C[C@H](NC(=O)[C@@H](NC(=O)[C@H](Cc1ccc(O)cc1)NC(=O)[C@@H]1CCCN1C(=O)[C@H](CCCNC(=N)N)NC(=O)[C@@H](C)CCCCN)C(C)(C)C)C(=O)O (X1-RPY[Tle]L-OH),–,–,–,–,–,–,–,–,–,–,–,–,–,–,–,Kd [21]: 5.71 nM
CC[C@H](C)[C@H](NC(=O)[C@H](Cc1ccc(O)cc1)NC(=O)[C@@H]1CCCN1C(=O)[C@H](CCCN=C(N)N)NC(=O)[C@@H](N)CCON=C(N)N)C(=O)N[C@@H](CC(C)C)C(=O)O,–,–,–,–,–,–,–,–,–,–,–,–,Non-Toxic,Non-Toxic,Non-Toxic,–
CC[C@H](C)[C@H](NC(=O)[C@H](Cc1ccc(O)cc1)NC(=O)[C@@H]1CCCN1C(=O)[C@H](CCON=C(N)N)NC(=O)[C@@H](N)CCON=C(N)N)C(=O)N[C@@H](CC(C)C)C(=O)O,–,–,–,–,–,–,–,–,–,–,–,–,Non-Toxic,Non-Toxic,Non-Toxic,–

# Second part, led by results:
remaining at 24 h [1],EC50 [2],remaining at 720 h [5],remaining at 24 h [6],"Papp at 4 h, 100 µM [7]",remaining at 720 h [8],Ki [10],Ki [14],Emax [17],SMILES,viability (HT-29 [3]),viability (MDA-MB-231 [11]),viability (HepG2 [12]),Activity (HT-29 [18]),Activity (MDA-MB-231 [19]),Activity (HepG2 [20]),further results
100%,0.82 nM,> 97%,100%,2.81 ×10⁻⁶ cm/s,> 100%,6.5 nM,6.9 nM,97%,CC[C@H](C)[C@H](NC(=O)[C@H](Cc1ccc(O)cc1)NC(=O)[C@@H]1CCCN1C(=O)[C@H](CCON=C(N)N)NC(=O)[C@@H](N)CCCCN)C(=O)N[C@@H](CC(C)C)C(=O)O (H-K[Cav]PYIL-OH),94.6%,97.3%,95.1%,–,–,–,Activity (Mus musculus [4]): Active; Activity [9]: Non-Toxic; Activity [13]: Toxic; Activity (Mus musculus [15]): 90%; Activity (Mus musculus [16]): 87%; Ratio Ki (Homo sapiens): 1.06
100%,–,> 94%,100%,0.89 ×10⁻⁶ cm/s,> 95%,–,–,–,CC[C@H](C)[C@H](NC(=O)[C@H](Cc1ccc(O)cc1)NC(=O)[C@@H]1CCCN1C(=O)[C@H](CCON=C(N)N)NC(=O)[C@@H](N)CCCN=C(N)N)C(=O)N[C@@H](CC(C)C)C(=O)O,88.9%,97.7%,99.8%,–,–,–,–
–,3200 nM,–,–,–,–,> 50000 nM,> 50000 nM,100%,CC[C@H](C)[C@H](NC(=O)[C@H](Cc1ccc(O)cc1)NC(=O)[C@@H]1CCCN1)C(=O)N[C@@H](CC(C)C)C(=O)O (H-PYIL-OH),–,–,–,Non-Toxic,Non-Toxic,Non-Toxic,–
–,0.85 nM,–,–,–,–,14 nM,15 nM,99%,CC[C@H](C)[C@H](NC(=O)[C@H](Cc1ccc(O)cc1)NC(=O)[C@@H]1CCCN1C(=O)[C@H](CCCCN)NC(=O)[C@@H](N)CCON=C(N)N)C(=O)N[C@@H](CC(C)C)C(=O)O (H-[Cav]KPYIL-OH),–,–,–,Non-Toxic,Non-Toxic,Non-Toxic,Ratio Ki (Homo sapiens): 1.07

# Source: ChEMBL document CHEMBL5325438 (Eur J Med Chem, 2023)
